Source: ChEMBL document CHEMBL2417369, “Synthesis and evaluation of heteroaryl substituted diazaspirocycles as scaffolds to probe the ATP-binding site of protein kinases” (Bioorg Med Chem, 2013)

How the values were obtained:
Homo sapiens = organism: Homo sapiens; assay: Inhibition of CSNK1 (unknown origin) at 30 uM by microfluidic mobility shift assay relative to control
Outline: (§1)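 Single-point screen at 30 µM test compound across a 24-kinase panel in a microfluidic assay format. ATP was set near each enzyme's Km,[ATP]. […] The pan-AGC inhibitor H-89 served as an internal control on every assay plate.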

[1] = target: Protein kinase C beta type (Homo sapiens) (UniProt P05771); assay: Inhibition of PKCbeta-1 (unknown origin) at 30 uM by microfluidic mobility shift assay relative to control; outline: as §1
Protein kinase C beta type (Homo sapiens), sequence (P05771 2-671 limits assumed): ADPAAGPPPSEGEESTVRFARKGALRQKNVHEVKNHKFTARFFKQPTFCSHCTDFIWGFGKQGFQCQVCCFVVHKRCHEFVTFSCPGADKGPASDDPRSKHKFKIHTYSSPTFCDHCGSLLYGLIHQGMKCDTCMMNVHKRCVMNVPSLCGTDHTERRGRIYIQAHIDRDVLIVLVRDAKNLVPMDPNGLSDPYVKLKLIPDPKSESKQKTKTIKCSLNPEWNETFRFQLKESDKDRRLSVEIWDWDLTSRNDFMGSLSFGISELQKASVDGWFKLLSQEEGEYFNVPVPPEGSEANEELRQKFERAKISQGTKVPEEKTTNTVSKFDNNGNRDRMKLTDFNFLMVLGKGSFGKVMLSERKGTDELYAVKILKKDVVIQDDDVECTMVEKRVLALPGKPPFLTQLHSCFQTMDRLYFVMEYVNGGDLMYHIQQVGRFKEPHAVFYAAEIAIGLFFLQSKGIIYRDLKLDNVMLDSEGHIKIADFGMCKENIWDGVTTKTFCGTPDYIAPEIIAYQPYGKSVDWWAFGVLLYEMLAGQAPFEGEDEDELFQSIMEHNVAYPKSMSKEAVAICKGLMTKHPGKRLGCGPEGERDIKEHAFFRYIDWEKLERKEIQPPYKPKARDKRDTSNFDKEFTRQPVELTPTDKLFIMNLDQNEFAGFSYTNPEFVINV

[2] = target: Insulin-like growth factor 1 receptor (Homo sapiens) (UniProt P08069); assay: Inhibition of IGF1R (unknown origin) at 30 uM by microfluidic mobility shift assay relative to control; outline: as §1
[3] = target: Receptor-type tyrosine-protein kinase FLT3 (Homo sapiens) (UniProt P36888); assay: Inhibition of FLT3 (unknown origin) at 30 uM by microfluidic mobility shift assay relative to control; outline: as §1
Receptor-type tyrosine-protein kinase FLT3 (Homo sapiens), sequence (P36888 whole entry): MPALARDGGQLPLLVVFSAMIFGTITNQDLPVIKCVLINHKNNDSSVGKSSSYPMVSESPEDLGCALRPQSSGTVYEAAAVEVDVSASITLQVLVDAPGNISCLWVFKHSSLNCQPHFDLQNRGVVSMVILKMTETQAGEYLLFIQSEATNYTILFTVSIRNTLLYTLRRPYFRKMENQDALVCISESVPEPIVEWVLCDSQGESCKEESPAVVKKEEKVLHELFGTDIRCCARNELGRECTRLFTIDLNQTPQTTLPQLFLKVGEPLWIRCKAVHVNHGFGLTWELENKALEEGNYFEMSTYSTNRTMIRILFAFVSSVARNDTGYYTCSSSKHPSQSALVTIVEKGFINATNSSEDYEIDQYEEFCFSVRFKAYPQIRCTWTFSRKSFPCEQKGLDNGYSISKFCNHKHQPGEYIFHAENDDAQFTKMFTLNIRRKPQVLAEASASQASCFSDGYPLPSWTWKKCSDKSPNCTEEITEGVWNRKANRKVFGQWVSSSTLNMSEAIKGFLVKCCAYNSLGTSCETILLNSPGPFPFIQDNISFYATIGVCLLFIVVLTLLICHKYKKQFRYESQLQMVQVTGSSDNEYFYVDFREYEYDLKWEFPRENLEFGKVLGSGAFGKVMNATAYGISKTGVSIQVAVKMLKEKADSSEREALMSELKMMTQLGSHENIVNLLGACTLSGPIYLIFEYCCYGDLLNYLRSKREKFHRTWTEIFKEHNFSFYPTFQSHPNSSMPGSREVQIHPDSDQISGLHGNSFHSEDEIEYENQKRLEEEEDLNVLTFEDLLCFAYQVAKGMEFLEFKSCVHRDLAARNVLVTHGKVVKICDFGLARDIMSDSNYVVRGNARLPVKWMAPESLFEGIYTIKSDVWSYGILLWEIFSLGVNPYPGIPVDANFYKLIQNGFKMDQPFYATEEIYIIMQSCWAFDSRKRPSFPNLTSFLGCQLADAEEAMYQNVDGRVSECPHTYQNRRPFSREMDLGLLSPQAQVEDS

[4] = target: T1, Testis-specific serine/threonine-protein kinase 1 (Homo sapiens) (UniProt Q9BXA7); assay: Inhibition of TSSK1 (unknown origin) at 30 uM by microfluidic mobility shift assay relative to control
T1 sequence (whole entry): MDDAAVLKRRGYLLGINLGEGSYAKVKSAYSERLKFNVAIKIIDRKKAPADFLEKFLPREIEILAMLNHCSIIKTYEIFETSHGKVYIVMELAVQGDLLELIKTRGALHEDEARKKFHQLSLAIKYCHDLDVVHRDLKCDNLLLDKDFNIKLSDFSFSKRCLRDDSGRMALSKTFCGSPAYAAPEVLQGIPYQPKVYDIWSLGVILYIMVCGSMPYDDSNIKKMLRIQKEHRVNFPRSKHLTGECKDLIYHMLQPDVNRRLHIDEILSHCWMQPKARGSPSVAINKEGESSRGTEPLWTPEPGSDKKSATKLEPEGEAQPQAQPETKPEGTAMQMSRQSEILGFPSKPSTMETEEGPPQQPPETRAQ
Outline: (§2)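 Single-point screen against a 24-kinase panel in a commercial microfluidic assay format. Compounds were tested at 30 µM, with ATP at approximately the Km,[ATP] of each enzyme. H-89 was included on each assay plate as an internal control.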

[5] = target: Ribosomal protein S6 kinase alpha-4 (Homo sapiens) (UniProt O75676); assay: Inhibition of MSK2 (unknown origin) at 30 uM by microfluidic mobility shift assay relative to control; outline: as §1
Ribosomal protein S6 kinase alpha-4 (Homo sapiens), sequence (O75676 whole entry, looked up): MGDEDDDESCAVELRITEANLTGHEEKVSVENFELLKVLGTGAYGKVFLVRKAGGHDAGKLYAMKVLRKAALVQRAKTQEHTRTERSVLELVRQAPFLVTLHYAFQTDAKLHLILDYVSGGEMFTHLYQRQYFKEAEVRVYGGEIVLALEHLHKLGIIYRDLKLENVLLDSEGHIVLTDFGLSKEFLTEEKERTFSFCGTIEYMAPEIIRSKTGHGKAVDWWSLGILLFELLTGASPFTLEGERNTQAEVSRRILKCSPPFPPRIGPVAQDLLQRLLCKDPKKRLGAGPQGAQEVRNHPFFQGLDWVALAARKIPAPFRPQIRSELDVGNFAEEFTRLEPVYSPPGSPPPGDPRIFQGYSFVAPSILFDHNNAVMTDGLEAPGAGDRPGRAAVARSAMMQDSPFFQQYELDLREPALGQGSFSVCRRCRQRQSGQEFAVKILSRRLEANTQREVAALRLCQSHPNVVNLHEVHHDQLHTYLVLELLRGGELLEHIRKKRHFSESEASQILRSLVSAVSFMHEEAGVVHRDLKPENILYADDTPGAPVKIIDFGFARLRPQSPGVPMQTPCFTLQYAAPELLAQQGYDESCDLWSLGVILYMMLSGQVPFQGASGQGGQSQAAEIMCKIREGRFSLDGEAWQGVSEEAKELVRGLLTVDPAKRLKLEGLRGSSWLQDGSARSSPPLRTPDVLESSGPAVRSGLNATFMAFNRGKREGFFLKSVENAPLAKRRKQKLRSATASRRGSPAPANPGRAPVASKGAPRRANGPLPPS

[6] = target: Epidermal growth factor receptor (Homo sapiens) (UniProt P00533); assay: Inhibition of EGFR (unknown origin) at 30 uM by microfluidic mobility shift assay relative to control; outline: as §1
Epidermal growth factor receptor (Homo sapiens), sequence (P00533 whole entry): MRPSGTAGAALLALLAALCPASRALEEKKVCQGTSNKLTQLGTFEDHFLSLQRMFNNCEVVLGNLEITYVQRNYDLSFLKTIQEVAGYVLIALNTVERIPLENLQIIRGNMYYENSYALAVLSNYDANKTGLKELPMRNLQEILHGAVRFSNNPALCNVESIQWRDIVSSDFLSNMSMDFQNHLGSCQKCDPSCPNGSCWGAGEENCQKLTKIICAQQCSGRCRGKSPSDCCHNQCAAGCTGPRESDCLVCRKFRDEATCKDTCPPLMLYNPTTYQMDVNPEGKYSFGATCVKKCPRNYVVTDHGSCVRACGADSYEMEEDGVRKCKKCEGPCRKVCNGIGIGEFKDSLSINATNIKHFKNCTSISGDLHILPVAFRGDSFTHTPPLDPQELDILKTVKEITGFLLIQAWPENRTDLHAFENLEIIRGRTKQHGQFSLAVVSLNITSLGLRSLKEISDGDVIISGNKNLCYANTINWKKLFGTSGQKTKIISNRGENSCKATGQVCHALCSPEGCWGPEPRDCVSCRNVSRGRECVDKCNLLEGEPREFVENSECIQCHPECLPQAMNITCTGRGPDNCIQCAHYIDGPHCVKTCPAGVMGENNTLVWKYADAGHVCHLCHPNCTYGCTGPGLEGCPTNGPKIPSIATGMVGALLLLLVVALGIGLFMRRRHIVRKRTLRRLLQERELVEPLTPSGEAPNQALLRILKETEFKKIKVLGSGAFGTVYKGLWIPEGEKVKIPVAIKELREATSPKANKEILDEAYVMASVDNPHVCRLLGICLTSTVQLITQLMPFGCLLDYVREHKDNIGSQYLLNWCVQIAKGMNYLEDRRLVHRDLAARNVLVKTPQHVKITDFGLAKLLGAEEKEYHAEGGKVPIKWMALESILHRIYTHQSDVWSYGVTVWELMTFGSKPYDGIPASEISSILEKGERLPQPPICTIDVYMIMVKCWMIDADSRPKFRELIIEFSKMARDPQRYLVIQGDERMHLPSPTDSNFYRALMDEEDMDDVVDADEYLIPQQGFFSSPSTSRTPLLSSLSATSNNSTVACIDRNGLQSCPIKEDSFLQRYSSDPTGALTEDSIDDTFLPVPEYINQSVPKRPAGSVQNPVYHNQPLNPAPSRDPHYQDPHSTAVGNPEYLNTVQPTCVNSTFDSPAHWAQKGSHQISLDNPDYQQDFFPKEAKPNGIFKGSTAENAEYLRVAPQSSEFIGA

[7] = target: Calcium/calmodulin-dependent protein kinase type II subunit gamma (Homo sapiens) (UniProt Q13555); assay: Inhibition of CAMK2gamma (unknown origin) at 30 uM by microfluidic mobility shift assay relative to control
Calcium/calmodulin-dependent protein kinase type II subunit gamma (Homo sapiens), sequence (Q13555 whole entry, looked up): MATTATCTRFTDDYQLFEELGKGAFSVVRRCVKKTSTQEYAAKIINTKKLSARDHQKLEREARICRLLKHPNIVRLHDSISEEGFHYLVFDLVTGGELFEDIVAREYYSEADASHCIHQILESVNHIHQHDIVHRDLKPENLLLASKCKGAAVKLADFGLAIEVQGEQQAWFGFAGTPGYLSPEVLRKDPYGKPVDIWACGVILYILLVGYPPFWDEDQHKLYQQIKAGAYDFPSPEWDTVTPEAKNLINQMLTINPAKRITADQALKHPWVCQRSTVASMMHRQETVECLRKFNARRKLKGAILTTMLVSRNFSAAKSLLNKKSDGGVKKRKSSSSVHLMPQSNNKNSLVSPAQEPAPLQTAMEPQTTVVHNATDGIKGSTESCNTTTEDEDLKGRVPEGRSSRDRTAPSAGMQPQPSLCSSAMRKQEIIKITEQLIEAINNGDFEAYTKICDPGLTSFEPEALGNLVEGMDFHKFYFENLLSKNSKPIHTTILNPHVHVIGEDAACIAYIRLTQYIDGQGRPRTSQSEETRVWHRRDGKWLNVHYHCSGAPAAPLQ

[8] = target: T2, Serine/threonine-protein kinase 3 (Homo sapiens) (UniProt Q13188); assay: Inhibition of MST2 (unknown origin) at 30 uM by microfluidic mobility shift assay relative to control; outline: as §1
T2 sequence (whole entry): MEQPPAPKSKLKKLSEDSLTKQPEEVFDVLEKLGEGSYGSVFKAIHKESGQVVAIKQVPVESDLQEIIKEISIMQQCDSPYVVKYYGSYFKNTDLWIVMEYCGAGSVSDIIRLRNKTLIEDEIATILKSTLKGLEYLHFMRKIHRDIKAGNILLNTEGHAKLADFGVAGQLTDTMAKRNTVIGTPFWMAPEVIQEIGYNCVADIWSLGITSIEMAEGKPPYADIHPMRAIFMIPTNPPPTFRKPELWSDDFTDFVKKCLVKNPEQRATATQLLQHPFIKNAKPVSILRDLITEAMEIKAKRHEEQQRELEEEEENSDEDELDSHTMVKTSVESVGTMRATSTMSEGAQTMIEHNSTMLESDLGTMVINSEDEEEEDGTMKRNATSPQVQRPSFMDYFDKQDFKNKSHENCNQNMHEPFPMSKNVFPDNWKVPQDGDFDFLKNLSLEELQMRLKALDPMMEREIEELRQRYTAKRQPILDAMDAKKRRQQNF

[9] = target: Serine/threonine-protein kinase pim-1 (Homo sapiens) (UniProt P11309); assay: Inhibition of PIM1 (unknown origin) at 30 uM by microfluidic mobility shift assay relative to control; outline: as §1
Serine/threonine-protein kinase pim-1 (Homo sapiens), sequence (P11309 whole entry, looked up): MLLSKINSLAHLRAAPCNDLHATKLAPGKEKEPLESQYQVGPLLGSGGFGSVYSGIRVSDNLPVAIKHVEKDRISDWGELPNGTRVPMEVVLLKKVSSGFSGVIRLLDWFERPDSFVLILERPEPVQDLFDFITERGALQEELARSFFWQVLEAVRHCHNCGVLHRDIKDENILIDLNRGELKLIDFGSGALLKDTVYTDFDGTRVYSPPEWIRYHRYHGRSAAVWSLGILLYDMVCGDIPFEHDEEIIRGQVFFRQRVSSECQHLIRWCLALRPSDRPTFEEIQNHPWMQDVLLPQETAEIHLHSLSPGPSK

[10] = target: T3, Serine/threonine-protein kinase Sgk1 (Homo sapiens) (UniProt O00141); assay: Inhibition of SGK1 (unknown origin) at 30 uM by microfluidic mobility shift assay relative to control; outline: as §2
T3 sequence (whole entry): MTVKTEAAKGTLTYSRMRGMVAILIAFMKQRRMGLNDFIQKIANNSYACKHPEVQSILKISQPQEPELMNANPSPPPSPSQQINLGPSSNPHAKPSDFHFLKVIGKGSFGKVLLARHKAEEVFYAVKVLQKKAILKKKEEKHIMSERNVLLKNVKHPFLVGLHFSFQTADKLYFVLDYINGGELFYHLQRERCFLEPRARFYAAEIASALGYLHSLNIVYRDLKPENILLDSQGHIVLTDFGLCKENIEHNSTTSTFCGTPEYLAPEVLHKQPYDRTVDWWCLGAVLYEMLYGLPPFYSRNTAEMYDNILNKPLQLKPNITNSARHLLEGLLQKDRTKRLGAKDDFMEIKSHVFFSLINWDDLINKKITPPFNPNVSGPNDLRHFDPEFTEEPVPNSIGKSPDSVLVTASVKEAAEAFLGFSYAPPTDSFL

[11] = target: T4, Serine/threonine-protein kinase BRSK2 (Homo sapiens) (UniProt Q8IWQ3); assay: Inhibition of BRSK2 (unknown origin) at 30 uM by microfluidic mobility shift assay relative to control; outline: as §1
T4 sequence (whole entry): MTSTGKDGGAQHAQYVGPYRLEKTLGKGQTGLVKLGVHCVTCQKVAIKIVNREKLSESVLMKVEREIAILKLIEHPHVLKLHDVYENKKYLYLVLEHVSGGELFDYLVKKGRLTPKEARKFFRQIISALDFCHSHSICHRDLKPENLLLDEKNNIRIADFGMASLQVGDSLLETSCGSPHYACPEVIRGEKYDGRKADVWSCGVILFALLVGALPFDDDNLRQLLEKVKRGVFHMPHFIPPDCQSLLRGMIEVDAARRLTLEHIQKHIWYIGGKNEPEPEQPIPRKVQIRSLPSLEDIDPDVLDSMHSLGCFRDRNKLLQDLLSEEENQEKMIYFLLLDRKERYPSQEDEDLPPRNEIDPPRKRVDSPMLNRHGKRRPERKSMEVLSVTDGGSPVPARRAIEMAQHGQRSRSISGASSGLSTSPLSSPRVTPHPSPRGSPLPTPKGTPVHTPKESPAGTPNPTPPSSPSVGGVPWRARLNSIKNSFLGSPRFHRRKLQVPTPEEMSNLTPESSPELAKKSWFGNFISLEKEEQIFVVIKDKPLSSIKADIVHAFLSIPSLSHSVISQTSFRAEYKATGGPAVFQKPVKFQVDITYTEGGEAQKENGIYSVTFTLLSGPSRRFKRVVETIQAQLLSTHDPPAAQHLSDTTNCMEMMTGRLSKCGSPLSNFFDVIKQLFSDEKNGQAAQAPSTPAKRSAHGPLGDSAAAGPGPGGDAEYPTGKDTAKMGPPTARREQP

Compound: c1ccc(CC2CCC3(CCN(c4ncnc5[nH]cnc45)CC3)NC2)cc1 (racemic)
- inhibition (Homo sapiens): 14%
- inhibition [1]: 38%
- inhibition [2]: 5%
- inhibition [3]: 28%
- inhibition [4]: 65%
- inhibition [5]: 52%
- inhibition [6]: 8%
- inhibition [7]: 17%
- inhibition [8]: 18%
- inhibition [9]: 11%
- inhibition [10]: 15%
- inhibition [11]: 1%

Compound: c1ccc(CC2CCNC3(CCN(c4ncnc5[nH]cnc45)CC3)C2)cc1 (racemic)
- inhibition (Homo sapiens): 11%
- inhibition [1]: 76%
- inhibition [2]: 5%
- inhibition [3]: 10%
- inhibition [4]: 97%
- inhibition [5]: 100%
- inhibition [6]: 3%
- inhibition [7]: 17%
- inhibition [8]: 10%
- inhibition [9]: 8%
- inhibition [10]: 64%
- inhibition [11]: 0%

Compound: c1ccc(C2CCNC3(CCN(c4ncnc5[nH]cnc45)CC3)C2)cc1 (racemic)
- inhibition (Homo sapiens): 11%
- inhibition [1]: 65%
- inhibition [2]: 5%
- inhibition [3]: 25%
- inhibition [4]: 99%
- inhibition [5]: 94%
- inhibition [6]: 10%
- inhibition [7]: 18%
- inhibition [8]: 17%
- inhibition [9]: 7%
- inhibition [10]: 41%
- inhibition [11]: 16%
